Laboratory results: ChEMBL document CHEMBL4765315, “Discovery of IAP-recruiting BCL-X PROTACs as potent degraders across multiple cancer cell lines” (Eur J Med Chem, 2020)
The source made the active and inactive calls. The rule behind the calls is not given here.

Tests used:
[1] = Antiproliferative activity against human MyLa1929 cells assessed as cell viability measured after 72 hrs by MTS assay; assay type: functional, cell-based
Summary of the method: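 MTS tetrazolium read-out of viability after 72 h continuous exposure. MyLa 1929 seeded at 1×10^5 cells per well; EC50/IC50 fitted from concentration–response curves. For MyLa 1929, values are means of at least two independent experiments.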

[2] = system: Bcl-2-like protein 1/E3 ubiquitin-protein ligase XIAP (Homo sapiens); test: Protac activity at BCL-XL/XIAP E3 ligase in human MyLa1929 cells assessed as degradation of BCL-XL by measuring remaining protein at 500 nM measured after 16 hrs by Western blot analysis (reference value: 100%)
[3] = Selectivity ratio of IC50 for human platelets to IC50 for human MyLa1929 cells
Summary of the method: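 Platelets were isolated from platelet-rich plasma in acid citrate buffer with PGE1 (1 µM) and apyrase (0.2 units/mL) at final concentration. They were adjusted to 2 × 10^8/mL in HEPES Tyrode's buffer with 10% FBS, PGE1 and apyrase, then treated for 48 h and read by MTS. MyLa 1929 cells (1×10^5 per well) were treated for 72 h and read by MTS, with IC50 from at least two independent experiments. The ratio is platelet IC50 over MyLa 1929 IC50.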

WI-38 = test: Cytotoxicity against human WI-38 cells assessed as cell viability measured after 72 hrs by MTS assay; assay type: cell-based; conditions: WI-38, 72 h
Platelet = test: Cytotoxicity against human platelet assessed as cell viability measured after 48 hrs by MTS assay
MOLT-4 = test: Antiproliferative activity against human MOLT-4 cells assessed as cell viability measured after 72 hrs by MTS assay; assay type: functional, cell-based
[4] = target: Protein cereblon/Bcl-2-like protein 1 (Homo sapiens) (UniProt Q07817+Q96SW2); test: Protac activity at BCL-XL/CRBN in human MyLa1929 cells assessed as degradation of BCL-XL at 0.01 to 3 uM measured after 16 hrs by western blot analysis; assay type: cell-based; conditions: dose 0.01-3 µM
Summary of the method: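 MyLa 1929 cells treated 16 h with compound (single 500 nM or concentration series), then harvested for immunoblot. Membranes blocked in 5% milk/TBS-Tween, primary antibody overnight at 4 °C, HRP secondary, ECL detection. BCL-XL band normalized to β-actin by densitometry; reported as % protein remaining versus vehicle.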

[5] = Homo sapiens, MyLa1929, 72 h, read-out: IC50

Protein cereblon/Bcl-2-like protein 1 (Homo sapiens), sequence (Q07817 whole entry, looked up): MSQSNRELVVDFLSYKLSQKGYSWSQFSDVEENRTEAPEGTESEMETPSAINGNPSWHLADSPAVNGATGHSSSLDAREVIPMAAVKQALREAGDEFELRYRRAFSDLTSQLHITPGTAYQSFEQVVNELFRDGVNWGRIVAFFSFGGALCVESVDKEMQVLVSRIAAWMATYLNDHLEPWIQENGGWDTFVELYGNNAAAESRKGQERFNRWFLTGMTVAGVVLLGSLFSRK
Protein cereblon/Bcl-2-like protein 1 (Homo sapiens), sequence (Q96SW2 whole entry, looked up): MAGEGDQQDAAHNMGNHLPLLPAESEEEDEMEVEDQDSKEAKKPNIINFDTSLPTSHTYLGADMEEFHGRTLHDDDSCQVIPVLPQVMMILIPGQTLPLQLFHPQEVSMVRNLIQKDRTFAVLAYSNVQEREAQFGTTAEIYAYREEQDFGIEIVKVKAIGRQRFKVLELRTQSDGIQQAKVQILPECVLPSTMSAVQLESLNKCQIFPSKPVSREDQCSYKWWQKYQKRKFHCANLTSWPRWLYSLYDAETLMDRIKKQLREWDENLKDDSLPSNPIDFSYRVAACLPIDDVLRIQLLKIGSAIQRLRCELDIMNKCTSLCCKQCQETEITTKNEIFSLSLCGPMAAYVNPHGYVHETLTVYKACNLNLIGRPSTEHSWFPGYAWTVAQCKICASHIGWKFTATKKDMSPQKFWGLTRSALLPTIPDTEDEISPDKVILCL

Row | SMILES | Remaining BCL-XL protein [2] [%] | IC50 [1, 5] [nM] | further results
1 | CN[C@@H](C)C(=O)N[C@@H](C(=O)N1CCC[C@H]1c1nc(C(=O)c2cccc(OCCOCCOCCOCc3cn(CCCC(=O)N4CCN(CC[C@H](CSc5ccccc5)Nc5ccc(S(=O)(=O)NC(=O)c6ccc(N7CCN(CC8=C(c9ccc(Cl)cc9)CCC(C)(C)C8)CC7)cc6)cc5S(=O)(=O)C(F)(F)F)CC4)nn3)c2)cs1)C1CCCCC1 | 59 | 147 | 
2 | CN[C@@H](C)C(=O)N[C@H]1CCO[C@H]2CC(C)(C)[C@@H](C(=O)N[C@@H]3CCCc4cc(O)ccc43)N2C1=O |  | > 10000 | 
3 | CN[C@@H](C)C(=O)N[C@@H](C(=O)N1CCC[C@H]1c1nc(C(=O)c2cccc(OCCOCCOCCOCCOCC(=O)N3CCN(CC[C@H](CSc4ccccc4)Nc4ccc(S(=O)(=O)NC(=O)c5ccc(N6CCN(CC7=C(c8ccc(Cl)cc8)CCC(C)(C)C7)CC6)cc5)cc4S(=O)(=O)C(F)(F)F)CC3)c2)cs1)C1CCCCC1 | 29 | 75 | 
4 | CN[C@@H](C)C(=O)N[C@@H](C(=O)N1CCC[C@H]1c1nc(C(=O)c2cccc(OCCOCCOCc3cn(CCCC(=O)N4CCN(CC[C@H](CSc5ccccc5)Nc5ccc(S(=O)(=O)NC(=O)c6ccc(N7CCN(CC8=C(c9ccc(Cl)cc9)CCC(C)(C)C8)CC7)cc6)cc5S(=O)(=O)C(F)(F)F)CC4)nn3)c2)cs1)C1CCCCC1 | 31 | 157 | 
5 | CC1(C)CCC(c2ccc(Cl)cc2)=C(CN2CCN(c3ccc(C(=O)NS(=O)(=O)c4ccc(N[C@H](CCN5CCOCC5)CSc5ccccc5)c(S(=O)(=O)C(F)(F)F)c4)cc3)CC2)C1 [NAVITOCLAX] |  | 50 | Ratio IC50 [3]: 137; IC50 (WI-38): 8060 nM; IC50 (Platelet): 189 nM
6 | O=C1CCC(N2C(=O)c3cccc(NCCOCCOCc4cn(CCCC(=O)N5CCN(CC#Cc6ccc(OCCCc7sc(N8CCc9cccc(C(=O)Nc%10nc%11ccccc%11s%10)c9C8)nc7C(=O)O)c(F)c6)CC5)nn4)c3C2=O)C(=O)N1 (stereo unspecified) |  |  | IC50 ([1]; myla1929): Active; Activity (MOLT-4): Active; Activity [4]: Active
7 | CN(CCOCCOCCOCCNc1cccc2c1C(=O)N(C1CCC(=O)NC1=O)C2=O)CC[C@H](CSc1ccccc1)Nc1ccc(S(=O)(=O)NC(=O)c2ccc(N3CCN(CC4=C(c5ccc(Cl)cc5)CCC(C)(C)C4)CC3)cc2)cc1S(=O)(=O)C(F)(F)F (stereo partly specified) |  |  | IC50 ([1]; myla1929): Active; Activity (MOLT-4): Active

Second part, led by results:

Row | Remaining BCL-XL protein [2] [%] | SMILES | IC50 [1, 5] [nM] | further results
8 | 55 | CN[C@@H](C)C(=O)N[C@@H](C(=O)N1CCC[C@H]1c1nc(C(=O)c2cccc(OCCCC(=O)N3CCN(CC[C@H](CSc4ccccc4)Nc4ccc(S(=O)(=O)NC(=O)c5ccc(N6CCN(CC7=C(c8ccc(Cl)cc8)CCC(C)(C)C7)CC6)cc5)cc4S(=O)(=O)C(F)(F)F)CC3)c2)cs1)C1CCCCC1 | 997 | 
9 | 80 | CN[C@@H](C)C(=O)N[C@@H](C(=O)N1CCC[C@H]1c1nc(C(=O)c2cccc(OCCCCC(=O)N3CCN(CC[C@H](CSc4ccccc4)Nc4ccc(S(=O)(=O)NC(=O)c5ccc(N6CCN(CC7=C(c8ccc(Cl)cc8)CCC(C)(C)C7)CC6)cc5)cc4S(=O)(=O)C(F)(F)F)CC3)c2)cs1)C1CCCCC1 | 1960 | 
10 | 108 | CN[C@@H](C)C(=O)N[C@@H](C(=O)N1CCC[C@H]1c1nc(C(=O)c2cccc(OCCCCCCC(=O)N3CCN(CC[C@H](CSc4ccccc4)Nc4ccc(S(=O)(=O)NC(=O)c5ccc(N6CCN(CC7=C(c8ccc(Cl)cc8)CCC(C)(C)C7)CC6)cc5)cc4S(=O)(=O)C(F)(F)F)CC3)c2)cs1)C1CCCCC1 | > 10000 | 
11 | 60 | CN[C@@H](C)C(=O)N[C@@H](C(=O)N1CCC[C@H]1c1nc(C(=O)c2cccc(OCCOCCOCC(=O)N3CCN(CC[C@H](CSc4ccccc4)Nc4ccc(S(=O)(=O)NC(=O)c5ccc(N6CCN(CC7=C(c8ccc(Cl)cc8)CCC(C)(C)C7)CC6)cc5)cc4S(=O)(=O)C(F)(F)F)CC3)c2)cs1)C1CCCCC1 | 143 | 
12 | 104 | CN[C@@H](C)C(=O)N[C@@H](C(=O)N1CCC[C@H]1c1nc(C(=O)c2cccc(OCCCCCC(=O)N3CCN(CC[C@H](CSc4ccccc4)Nc4ccc(S(=O)(=O)NC(=O)c5ccc(N6CCN(CC7=C(c8ccc(Cl)cc8)CCC(C)(C)C7)CC6)cc5)cc4S(=O)(=O)C(F)(F)F)CC3)c2)cs1)C1CCCCC1 | > 10000 | 
